Source: publication PMC11325413 (ACS Omega, 2024)

How the values were obtained:
[1] = system: A-549; experiment: Cytotoxicity assay, lung cancer cell line; assay type: cell-based; details: Homo sapiens, A549, read-out: cytotoxic activity IC50 ± SEM, A-549
Procedure, shortened: (§1)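 Cytotoxicity of test compound was measured by MTT assay in a panel of four human cancer cell lines, with IC50 derived from the viability read-out.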

[2] = system: MCF-7; experiment: Cytotoxicity assay, breast cancer cell line; assay type: cell-based; details: Homo sapiens, MCF7, read-out: cytotoxic activity IC50 ± SEM, MCF-7
Procedure, shortened: as §1

[3] = system: Panc-1; experiment: Cytotoxicity assay, pancreatic cancer cell line; assay type: cell-based; details: Homo sapiens, PANC-1, read-out: cytotoxic activity IC50 ± SEM, Panc-1
Procedure, shortened: as §1

[4] = system: HT-29; experiment: Cytotoxicity assay, colon cancer cell line; assay type: cell-based; details: Homo sapiens, HT-29, read-out: cytotoxic activity IC50 ± SEM, HT-29
Procedure, shortened: as §1

[5] = system: four human cancer cell lines (A-549, MCF-7, Panc-1, HT-29); experiment: Cytotoxicity assay, average over the four cancer cell lines; assay type: cell-based; details: read-out: cytotoxic activity average IC50 (GI50)
[6] = system: MCF-10A cells; experiment: Cell viability assay; assay type: cell-based, human; details: 50 μM doses
Procedure, shortened: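 Normal human mammary gland epithelial MCF-10A cells were incubated with test compound for 4 days, and viability was read by MTT assay.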

[7] = molecular target: EGFR (Homo sapiens, UniProt P00533); experiment: EGFR-TK inhibitory assay; assay type: biochemical
[8] = molecular target: VEGFR-2 (Homo sapiens, UniProt P35968); experiment: VEGFR-2 inhibitory kinase assay; assay type: biochemical
[9] = system: p53; experiment: Apoptosis marker immunoassay in A-549: p53; assay type: cell-based, human; details: A-549 cells
Procedure, shortened: (§2)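 Sandwich immunoassay quantifying pro-apoptotic (p53, BAX, caspase 3, caspase 6) and antiapoptotic (BCL-2, CK-18) proteins in human lung A-549 cells treated with test compound. Levels are expressed as fold change relative to untreated control cells, as mean ± SD of three independent experiments.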

[10] = system: BAX; experiment: Apoptosis marker immunoassay in A-549: BAX; assay type: cell-based, human; details: A-549 cells
Procedure, shortened: as §2

[11] = system: caspase 3; experiment: Apoptosis marker immunoassay in A-549: caspase 3; assay type: cell-based, human; details: A-549 cells
Procedure, shortened: as §2

[12] = system: caspase 6; experiment: Apoptosis marker immunoassay in A-549: caspase 6; assay type: cell-based, human; details: A-549 cells
Procedure, shortened: as §2

[13] = system: CK-18; experiment: Apoptosis marker immunoassay in A-549: CK-18; assay type: cell-based, human; details: A-549 cells
Procedure, shortened: as §2

Sequence of VEGFR-2 (P35968 20-1356): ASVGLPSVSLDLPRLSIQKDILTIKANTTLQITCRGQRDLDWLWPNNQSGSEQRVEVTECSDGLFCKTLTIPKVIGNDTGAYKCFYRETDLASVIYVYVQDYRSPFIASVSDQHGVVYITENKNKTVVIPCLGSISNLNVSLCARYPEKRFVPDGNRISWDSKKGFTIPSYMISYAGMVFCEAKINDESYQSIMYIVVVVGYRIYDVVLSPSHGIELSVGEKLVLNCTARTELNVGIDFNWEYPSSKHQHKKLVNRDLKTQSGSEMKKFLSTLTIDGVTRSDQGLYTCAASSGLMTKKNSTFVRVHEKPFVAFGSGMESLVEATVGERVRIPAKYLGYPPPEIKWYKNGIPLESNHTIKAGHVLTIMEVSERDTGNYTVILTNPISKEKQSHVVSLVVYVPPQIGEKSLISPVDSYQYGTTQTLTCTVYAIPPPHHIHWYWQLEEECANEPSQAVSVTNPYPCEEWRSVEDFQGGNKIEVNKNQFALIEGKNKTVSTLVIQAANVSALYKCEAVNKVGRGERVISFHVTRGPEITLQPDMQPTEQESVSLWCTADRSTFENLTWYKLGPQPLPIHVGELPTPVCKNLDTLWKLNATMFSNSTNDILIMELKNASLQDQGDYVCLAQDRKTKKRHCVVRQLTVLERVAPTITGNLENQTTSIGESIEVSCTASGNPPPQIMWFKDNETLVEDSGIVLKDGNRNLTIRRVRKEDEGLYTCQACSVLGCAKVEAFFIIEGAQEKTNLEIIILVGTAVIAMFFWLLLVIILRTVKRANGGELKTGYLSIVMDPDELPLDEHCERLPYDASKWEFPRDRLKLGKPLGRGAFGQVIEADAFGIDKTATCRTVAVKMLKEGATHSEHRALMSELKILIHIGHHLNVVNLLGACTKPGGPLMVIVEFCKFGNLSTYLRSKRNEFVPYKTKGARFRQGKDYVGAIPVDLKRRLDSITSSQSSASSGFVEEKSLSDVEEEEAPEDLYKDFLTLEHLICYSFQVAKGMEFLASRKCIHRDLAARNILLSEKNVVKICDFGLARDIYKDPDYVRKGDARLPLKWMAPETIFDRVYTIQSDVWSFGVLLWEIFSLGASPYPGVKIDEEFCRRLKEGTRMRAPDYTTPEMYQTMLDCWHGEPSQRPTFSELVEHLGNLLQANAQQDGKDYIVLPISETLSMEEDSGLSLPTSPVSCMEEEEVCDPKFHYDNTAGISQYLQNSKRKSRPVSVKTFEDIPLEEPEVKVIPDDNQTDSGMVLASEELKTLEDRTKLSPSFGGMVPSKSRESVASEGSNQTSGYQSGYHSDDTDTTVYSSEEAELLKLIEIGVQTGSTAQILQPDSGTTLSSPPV
Sequence of EGFR (P00533 669-1210): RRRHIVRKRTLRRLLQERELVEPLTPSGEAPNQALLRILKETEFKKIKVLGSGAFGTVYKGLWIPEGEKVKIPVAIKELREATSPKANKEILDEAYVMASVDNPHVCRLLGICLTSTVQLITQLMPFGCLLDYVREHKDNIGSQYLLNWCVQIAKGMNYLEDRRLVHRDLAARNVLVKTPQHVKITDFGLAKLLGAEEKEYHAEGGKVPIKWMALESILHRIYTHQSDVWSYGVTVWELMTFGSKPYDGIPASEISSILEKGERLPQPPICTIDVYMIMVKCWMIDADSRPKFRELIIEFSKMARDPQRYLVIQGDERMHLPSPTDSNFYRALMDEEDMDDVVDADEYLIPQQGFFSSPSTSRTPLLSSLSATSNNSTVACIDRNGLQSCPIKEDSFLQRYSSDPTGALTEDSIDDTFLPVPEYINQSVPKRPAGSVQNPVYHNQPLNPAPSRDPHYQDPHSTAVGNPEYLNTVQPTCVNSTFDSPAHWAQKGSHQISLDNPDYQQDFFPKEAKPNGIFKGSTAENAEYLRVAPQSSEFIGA

Structure (SMILES)	IC50 [1] [nM]	IC50 [2] [nM]	IC50 [3] [nM]	IC50 [4] [nM]	IC50 [5] [nM]	effect on nontumor cells MCF-10A [6]	IC50 [7] [nM]	IC50 [8] [nM]	p53 elevation compared to control untreated cells [9] [fold]	BAX elevation compared to control untreated cells [10] [fold]	caspase 3 elevation compared to control untreated cells [11] [fold]	caspase 6 elevation compared to control untreated cells [12] [fold]	CK 18 protein expression level compared to control untreated cells [13] [folds]
COc1ccc(C2NC(=S)NC(C)=C2C(=O)OC(C)C)cc1OC (stereo not shown) [Compound 5, Isopropyl 4-(3,4-Dimethoxyphenyl)-6-methyl-2-thioxo-1,2,3,4-tetrahydropyrimidine-5-carboxylate]	67 ± 6	71 ± 6	68 ± 6	70 ± 6	68								
COc1cc(C2NC(=O)NC(C)=C2C(=O)OC(C)C)ccc1O (stereo not shown) [Compound 9, Isopropyl 4-(4-Hydroxy-3-methoxyphenyl)-6-methyl-2-oxo-1,2,3,4-tetrahydropyrimidine-5-carboxylate]	74 ± 7	79 ± 7	75 ± 7	77 ± 7	76								
CC1=C(C(=O)OC(C)C)C(c2ccc(O)cc2)NC(=O)N1 (stereo not shown) [Compound 13, Isopropyl 4-(4-Hydroxyphenyl)-6-methyl-2-oxo-1,2,3,4-tetrahydropyrimidine-5-carboxylate]	62 ± 6	64 ± 6	61 ± 6	64 ± 6	62								
COc1ccc(C2NC(=O)NC(C)=C2C(=O)OC(C)C)cc1OC (stereo not shown) [Compound 10, Isopropyl 4-(3,4-Dimethoxyphenyl)-6-methyl-2-oxo-1,2,3,4-tetrahydropyrimidine-5-carboxylate]	52 ± 5	55 ± 5	52 ± 5	54 ± 5	53								
COc1cc(C2NC(=O)NC(C)=C2C(=O)OC(C)C)cc(OC)c1OC (stereo not shown) [Compound 11, Isopropyl 6-Methyl-2-oxo-4-(3,4,5-trimethoxyphenyl)-1,2,3,4-tetrahydropyrimidine-5-carboxylate]	56 ± 5	58 ± 5	56 ± 5	59 ± 5	57								
CC1=C(C(=O)OC(C)C)C(c2cccc(O)c2)NC(=O)N1 (stereo not shown) [Compound 12, Isopropyl 4-(3-Hydroxyphenyl)-6-methyl-2-oxo-1,2,3,4-tetrahydropyrimidine-5-carboxylate]	36 ± 3	38 ± 3	36 ± 3	38 ± 3	37	no effect	87 ± 5	4.2 ± 0.04	4.75	13.95	8.20	9.65	
C#Cc1cccc(Nc2ncnc3cc(OCCOC)c(OCCOC)cc23)c1 [erlotinib, reference compound]	30 ± 3	40 ± 3	30 ± 3	30 ± 3									
COc1cc(C2NC(=O)NC(C)=C2C(=O)OC(C)C)ccc1OCc1ccccc1 (stereo not shown) [Compound 15, Isopropyl 4-[4-(Benzyloxy)-3-methoxyphenyl]-6-methyl-2-oxo-1,2,3,4-tetrahydropyrimidine-5-carboxylate]	33 ± 3	36 ± 3	34 ± 3	36 ± 3	35	no effect	84 ± 5	3.5 ± 0.03	5.90	14.50	8.70	9.80	0.60
COc1cc(C2NC(=S)NC(C)=C2C(=O)OC(C)C)ccc1O (stereo not shown) [Compound 4, Isopropyl 4-(4-Hydroxy-3-methoxyphenyl)-6-methyl-2-thioxo-1,2,3,4-tetrahydropyrimidine-5-carboxylate]	47 ± 4	50 ± 5	48 ± 4	49 ± 4	49								
CC1=C(C(=O)OC(C)C)C(c2ccc(O)cc2)NC(=S)N1 (stereo not shown) [Compound 8, Isopropyl 4-(4-Hydroxyphenyl)-6-methyl-2-thioxo-1,2,3,4-tetrahydropyrimidine-5-carboxylate]	64 ± 6	68 ± 6	67 ± 6	68 ± 6	67								
COc1ccc(C2NC(=O)NC(C)=C2C(=O)OC(C)C)cc1O (stereo not shown) [Compound 14, Isopropyl 4-(3-Hydroxy-4-methoxyphenyl)-6-methyl-2-oxo-1,2,3,4-tetrahydropyrimidine-5-carboxylate]	40 ± 4	44 ± 4	42 ± 4	43 ± 4	41		92 ± 5	4.7 ± 0.04	3.10	11.50	7.40	8.50	0.40
CC1=C(C(=O)OC(C)C)C(c2cccc(O)c2)NC(=S)N1 (stereo not shown) [Compound 7, Isopropyl 4-(3-Hydroxyphenyl)-6-methyl-2-thioxo-1,2,3,4-tetrahydropyrimidine-5-carboxylate]	70 ± 7	74 ± 7	72 ± 7	73 ± 7	71								
COc1cc(C2NC(=S)NC(C)=C2C(=O)OC(C)C)cc(OC)c1OC (stereo not shown) [Compound 6, Isopropyl 6-Methyl-2-thioxo-4-(3,4,5-trimethoxyphenyl)-1,2,3,4-tetrahydropyrimidine-5-carboxylate]	42 ± 4	46 ± 4	44 ± 4	47 ± 4	45		98 ± 6	5.3 ± 0.05					
